According to PubChem BioAssay AID504495 (The Scripps Research Institute Molecular Screening Center, 2011):

Target: Platelet-activating factor acetylhydrolase 2, cytoplasmic (Mus musculus) (UniProt Q8VDG7)
Experiment: PAFAH2 inhibition in cultured cells, late-stage follow-up, cell-based, gel-based competitive ABPP, fluorescence, powder samples (AID 504495)
Conditions: BW5147 murine T cells, in situ gel ABPP, FP-Rh, 4 h; at 0.03 µM; active compounds read high
In short: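 Test system: murine BW5147 T cells; probe or stimulus: rhodamine fluorophosphonate probe (FP-Rh), 2 µM final; times: cells 4 h 37 °C, probe 30 min 25 °C; signal: in-gel fluorescence scan after SDS-PAGE, PAFAH2 band optical density; read-out basis: % inhibition versus DMSO-treated cells; controls: DMSO-treated cells, blank gel background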

Sequence of Platelet-activating factor acetylhydrolase 2, cytoplasmic (Mus musculus) (Q8VDG7 whole entry, looked up): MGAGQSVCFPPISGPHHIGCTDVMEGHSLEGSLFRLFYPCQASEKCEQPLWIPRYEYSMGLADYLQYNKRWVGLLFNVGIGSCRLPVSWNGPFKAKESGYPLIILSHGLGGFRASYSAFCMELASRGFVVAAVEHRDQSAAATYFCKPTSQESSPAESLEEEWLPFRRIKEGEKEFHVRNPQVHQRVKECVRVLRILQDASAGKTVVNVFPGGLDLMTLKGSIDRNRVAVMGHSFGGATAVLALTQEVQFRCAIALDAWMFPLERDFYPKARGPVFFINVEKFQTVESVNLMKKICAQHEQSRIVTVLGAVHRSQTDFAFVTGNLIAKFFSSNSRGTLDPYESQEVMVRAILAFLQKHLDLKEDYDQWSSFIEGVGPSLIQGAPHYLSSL

- inhibition: 100%
Structure (SMILES): O=C(N1CCCC1)n1ncc(-c2ccc(-c3ccccc3)cc2)n1
